Measured values: ChEMBL document CHEMBL4346701, “Synthesis and biological evaluation of tryptophan-derived rhodanine derivatives as PTP1B inhibitors and anti-bacterial agents” (Eur J Med Chem, 2019)
In brackets after ≈: the same amount, converted by molar mass.

What was measured:
Staphylococcus aureus [1] = assay: Antibacterial activity against Quinolone-resistant Staphylococcus aureus CCARM 3505 assessed as reduction in bacterial cell growth incubated for 24 hrs by ELISA; assay type: functional; conditions: CCARM 3505, 24 h
How it was run: (§1)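 MICs determined by serial dilution in 96-well microtiter plates. The strain panel included Gram-positive S. aureus strains and multidrug-resistant clinical isolates. Gatifloxacin, moxifloxacin, norfloxacin and oxacillin served as antibacterial positive controls.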

Staphylococcus aureus [2] = assay: Antibacterial activity against Staphylococcus aureus RN4220 assessed as reduction in bacterial cell growth incubated for 24 hrs by ELISA; assay type: functional; conditions: RN4220, 24 h; how it was run: as §1
[3] = molecular target: T1, Tyrosine-protein phosphatase non-receptor type 1 (Homo sapiens, UniProt P18031); assay: Inhibition of human recombinant GST-tagged PTP1B expressed in Escherichia coli BL21 (DE3) using pNPP as substrate measured for 2 mins by colorimetric analysis
T1 sequence (P18031 whole entry): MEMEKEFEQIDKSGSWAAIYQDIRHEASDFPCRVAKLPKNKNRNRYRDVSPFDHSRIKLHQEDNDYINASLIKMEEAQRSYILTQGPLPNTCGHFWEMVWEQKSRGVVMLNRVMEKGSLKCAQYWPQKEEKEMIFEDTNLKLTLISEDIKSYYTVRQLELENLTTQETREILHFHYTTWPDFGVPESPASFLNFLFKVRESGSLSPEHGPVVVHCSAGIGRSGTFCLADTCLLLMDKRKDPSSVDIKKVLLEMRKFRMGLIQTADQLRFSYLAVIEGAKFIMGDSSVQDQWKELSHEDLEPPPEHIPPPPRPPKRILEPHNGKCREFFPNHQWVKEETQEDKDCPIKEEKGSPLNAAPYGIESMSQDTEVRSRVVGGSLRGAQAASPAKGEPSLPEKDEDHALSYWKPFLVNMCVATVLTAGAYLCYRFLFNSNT

Escherichia coli = assay: Antibacterial activity against Escherichia coli 1924 assessed as reduction in bacterial cell growth incubated for 24 hrs by ELISA; assay type: functional; conditions: Escherichia coli, 1924, 24 h
How it was run: (§2)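 MIC determined by serial dilution in 96-well microtiter plates. Strains used were E. coli 1924 and P. aeruginosa 2742 (Gram-negative), S. mutans 3289 (Gram-positive) and the fungus C. albicans 7535. Gatifloxacin, moxifloxacin, norfloxacin and oxacillin served as antibacterial reference agents, and fluconazole as the antifungal reference.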

Pseudomonas aeruginosa = assay: Antibacterial activity against Pseudomonas aeruginosa 2742 assessed as reduction in bacterial cell growth incubated for 24 hrs by ELISA; assay type: functional; conditions: Pseudomonas aeruginosa, 2742, 24 h; how it was run: as §2
Staphylococcus aureus [4] = assay: Antibacterial activity against Staphylococcus aureus KCTC503 assessed as reduction in bacterial cell growth incubated for 24 hrs by ELISA; assay type: functional; conditions: KCTC503, 24 h; how it was run: as §1
Staphylococcus aureus [5] = assay: Antibacterial activity against Methicillin-resistant Staphylococcus aureus CCARM 3167 assessed as reduction in bacterial cell growth incubated for 24 hrs by ELISA; assay type: functional; conditions: CCARM 3167, 24 h; how it was run: as §1
Staphylococcus aureus [6] = assay: Antibacterial activity against Staphylococcus aureus KCTC209 assessed as reduction in bacterial cell growth incubated for 24 hrs by ELISA; assay type: functional; conditions: KCTC209, 24 h; how it was run: as §1
Staphylococcus aureus [7] = assay: Antibacterial activity against Quinolone-resistant Staphylococcus aureus CCARM 3519 assessed as reduction in bacterial cell growth incubated for 24 hrs by ELISA; assay type: functional; conditions: CCARM 3519, 24 h; how it was run: as §1
Staphylococcus aureus [8] = assay: Antibacterial activity against Methicillin-resistant Staphylococcus aureus CCARM 3506 assessed as reduction in bacterial cell growth incubated for 24 hrs by ELISA; assay type: functional; conditions: CCARM 3506, 24 h; how it was run: as §1
Candida albicans = assay: Antifungal activity against Candida albicans 7535 assessed as reduction in bacterial cell growth incubated for 24 hrs by ELISA; assay type: functional; conditions: Candida albicans, 7535, 24 h; how it was run: as §2
Streptococcus mutans = assay: Antibacterial activity against Streptococcus mutans KCTC3289 assessed as reduction in bacterial cell growth incubated for 24 hrs by ELISA; assay type: functional; conditions: KCTC3289, 24 h; how it was run: as §2
[9] = molecular target: T2, Tyrosine-protein phosphatase non-receptor type 2 (Homo sapiens, UniProt P17706); assay: Inhibition of human recombinant GST-tagged TCPTP (catalytic domain […] residues) expressed in Escherichia coli BL21 (DE3) using pNPP as substrate measured for 2 mins by colorimetric analysis
T2 sequence (P17706 whole entry): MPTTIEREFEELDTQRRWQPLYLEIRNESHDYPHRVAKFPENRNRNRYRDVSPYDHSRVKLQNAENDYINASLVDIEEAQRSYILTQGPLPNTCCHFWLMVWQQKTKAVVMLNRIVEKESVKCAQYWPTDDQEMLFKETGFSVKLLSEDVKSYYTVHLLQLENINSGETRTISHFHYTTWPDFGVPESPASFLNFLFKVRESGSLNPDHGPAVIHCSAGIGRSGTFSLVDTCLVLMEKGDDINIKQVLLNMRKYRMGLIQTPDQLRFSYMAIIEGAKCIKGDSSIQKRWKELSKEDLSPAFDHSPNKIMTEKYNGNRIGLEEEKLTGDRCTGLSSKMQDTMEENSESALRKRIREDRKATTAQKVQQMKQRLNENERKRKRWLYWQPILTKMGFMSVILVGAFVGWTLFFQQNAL

[10] = molecular target: T3, M-phase inducer phosphatase 2 (Homo sapiens, UniProt P30305); assay: Inhibition of human recombinant GST-tagged CDC25B expressed in Escherichia coli BL21 (DE3) using pNPP as substrate measured for 2 mins by colorimetric analysis
T3 sequence (P30305 whole entry): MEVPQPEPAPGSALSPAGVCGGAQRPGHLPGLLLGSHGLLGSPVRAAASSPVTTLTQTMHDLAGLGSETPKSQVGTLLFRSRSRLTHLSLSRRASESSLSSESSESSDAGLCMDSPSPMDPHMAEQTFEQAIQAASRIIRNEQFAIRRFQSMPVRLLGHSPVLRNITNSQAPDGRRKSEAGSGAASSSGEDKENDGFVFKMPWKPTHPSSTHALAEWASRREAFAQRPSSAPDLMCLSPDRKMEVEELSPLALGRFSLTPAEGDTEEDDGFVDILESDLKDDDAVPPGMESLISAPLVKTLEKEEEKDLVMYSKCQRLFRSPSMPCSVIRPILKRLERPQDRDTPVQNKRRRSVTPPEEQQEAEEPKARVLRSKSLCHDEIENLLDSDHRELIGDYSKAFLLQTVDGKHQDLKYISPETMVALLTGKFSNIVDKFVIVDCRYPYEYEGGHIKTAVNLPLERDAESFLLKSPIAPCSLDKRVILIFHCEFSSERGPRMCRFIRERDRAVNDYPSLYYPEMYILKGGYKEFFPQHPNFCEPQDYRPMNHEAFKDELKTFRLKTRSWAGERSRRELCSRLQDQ
How it was run: (§3)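 pNPP hydrolysis assay. IC50 was derived by regression analysis and given as mean ± SD of three replications.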

[11] = molecular target: T4, Tyrosine-protein phosphatase non-receptor type 11 (Homo sapiens, UniProt Q06124); assay: Inhibition of human recombinant GST-tagged SHP2 (catalytic domain […] residues) expressed in Escherichia coli BL21 (DE3) using pNPP as substrate measured for 2 mins by colorimetric analysis; how it was run: as §3
T4 sequence (Q06124 whole entry): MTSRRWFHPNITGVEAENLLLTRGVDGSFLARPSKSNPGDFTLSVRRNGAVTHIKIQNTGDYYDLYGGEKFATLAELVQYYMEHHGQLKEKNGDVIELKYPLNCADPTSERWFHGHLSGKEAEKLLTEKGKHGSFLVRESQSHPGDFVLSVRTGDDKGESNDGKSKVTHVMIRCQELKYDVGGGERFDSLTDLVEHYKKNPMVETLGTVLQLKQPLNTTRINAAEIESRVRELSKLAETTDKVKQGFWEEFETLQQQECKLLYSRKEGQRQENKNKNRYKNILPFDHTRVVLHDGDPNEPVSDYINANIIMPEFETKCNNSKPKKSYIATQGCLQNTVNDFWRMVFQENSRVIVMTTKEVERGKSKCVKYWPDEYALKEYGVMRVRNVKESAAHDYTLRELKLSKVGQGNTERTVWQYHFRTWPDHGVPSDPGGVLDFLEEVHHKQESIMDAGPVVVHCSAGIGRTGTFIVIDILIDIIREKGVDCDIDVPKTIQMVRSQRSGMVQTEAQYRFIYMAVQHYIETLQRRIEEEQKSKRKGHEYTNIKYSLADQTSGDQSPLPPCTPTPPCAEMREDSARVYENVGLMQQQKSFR

[12] = molecular target: Tyrosine-protein phosphatase non-receptor type 6 (Homo sapiens, UniProt P29350); assay: Inhibition of human recombinant GST-tagged SHP1 (catalytic domain 244 to 570 residues) expressed in Escherichia coli BL21 (DE3) using pNPP as substrate measured for 2 mins by colorimetric analysis; how it was run: as §3
Sequence of Tyrosine-protein phosphatase non-receptor type 6 (P29350 whole entry, the tested form may be a part): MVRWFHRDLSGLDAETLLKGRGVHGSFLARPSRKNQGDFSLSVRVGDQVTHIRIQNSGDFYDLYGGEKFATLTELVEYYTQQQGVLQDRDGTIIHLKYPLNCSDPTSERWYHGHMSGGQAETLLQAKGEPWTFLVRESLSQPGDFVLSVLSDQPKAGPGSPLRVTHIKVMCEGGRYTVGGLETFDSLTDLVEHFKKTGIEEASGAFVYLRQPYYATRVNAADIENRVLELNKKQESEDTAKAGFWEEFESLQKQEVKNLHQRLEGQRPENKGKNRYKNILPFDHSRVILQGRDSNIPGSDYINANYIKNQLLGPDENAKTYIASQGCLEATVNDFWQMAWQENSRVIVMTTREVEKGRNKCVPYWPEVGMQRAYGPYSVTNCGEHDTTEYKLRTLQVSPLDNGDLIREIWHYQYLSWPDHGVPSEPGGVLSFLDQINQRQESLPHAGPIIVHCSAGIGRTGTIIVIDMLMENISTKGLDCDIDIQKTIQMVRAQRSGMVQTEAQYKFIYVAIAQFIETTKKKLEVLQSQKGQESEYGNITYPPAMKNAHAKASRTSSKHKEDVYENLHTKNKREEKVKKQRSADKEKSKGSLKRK

Row | SMILES | MIC (Staphylococcus aureus [1]) [µg/mL] | MIC (Staphylococcus aureus [2]) [µg/mL] | IC50 [3] [µM] | MIC (Escherichia coli) [µg/mL] | MIC (Pseudomonas aeruginosa) [µg/mL] | MIC (Staphylococcus aureus [4]) [µg/mL] | MIC (Staphylococcus aureus [5]) [µg/mL] | MIC (Staphylococcus aureus [6]) [µg/mL] | MIC (Staphylococcus aureus [7]) [µg/mL] | MIC (Staphylococcus aureus [8]) [µg/mL] | MIC (Candida albicans) [µg/mL] | MIC (Streptococcus mutans) [µg/mL] | IC50 [9] [µM] | IC50 [10] [µM] | IC50 [11] [µM] | IC50 [12] [µM]
1 | COc1cc(/C=C2\SC(=S)N(C(Cc3c[nH]c4ccccc34)C(=O)O)C2=O)ccc1OCc1ccc(Cl)cc1 (stereo not given) | 4 (≈ 6.91 µM) | 2 (≈ 3.45 µM) | 4.36 | 4 (≈ 6.91 µM) | > 64 | 4 (≈ 6.91 µM) | 4 (≈ 6.91 µM) | 4 (≈ 6.91 µM) | 4 (≈ 6.91 µM) | 4 (≈ 6.91 µM) | > 64 | 4 (≈ 6.91 µM) | – | – | – | –
2 | Cc1ccc(COc2ccc(/C=C3\SC(=S)N(C(Cc4c[nH]c5ccccc45)C(=O)O)C3=O)cc2)cc1 (stereo not given) | 8 (≈ 15.1 µM) | 4 (≈ 7.57 µM) | 5.93 | 8 (≈ 15.1 µM) | > 64 | 8 (≈ 15.1 µM) | 8 (≈ 15.1 µM) | 4 (≈ 7.57 µM) | 16 (≈ 30.3 µM) | 8 (≈ 15.1 µM) | > 64 | 4 (≈ 7.57 µM) | – | – | – | –
3 | O=C(O)C(Cc1c[nH]c2ccccc12)N1C(=O)/C(=C/c2ccc3cc(OCc4ccc(F)cc4)ccc3c2)SC1=S (stereo not given) | 2 (≈ 3.43 µM) | 1 (≈ 1.72 µM) | 0.45 | 2 (≈ 3.43 µM) | > 64 | 2 (≈ 3.43 µM) | 2 (≈ 3.43 µM) | 4 (≈ 6.86 µM) | 2 (≈ 3.43 µM) | 2 (≈ 3.43 µM) | > 64 | 2 (≈ 3.43 µM) | 1.12 | 0.38 | 4.26 | 1.52
4 | COc1cc(/C=C2\SC(=S)N(C(Cc3c[nH]c4ccccc34)C(=O)O)C2=O)ccc1OCc1ccc(C)cc1 (stereo not given) | 2 (≈ 3.58 µM) | 2 (≈ 3.58 µM) | 3.6 | 2 (≈ 3.58 µM) | > 64 | 4 (≈ 7.16 µM) | 4 (≈ 7.16 µM) | 2 (≈ 3.58 µM) | 8 (≈ 14.3 µM) | 2 (≈ 3.58 µM) | > 64 | 2 (≈ 3.58 µM) | – | – | – | –
5 | O=C(O)C(Cc1c[nH]c2ccccc12)N1C(=O)/C(=C/c2cccc(OCc3ccccc3)c2)SC1=S (stereo not given) | 8 (≈ 15.5 µM) | 4 (≈ 7.77 µM) | 8.23 | 8 (≈ 15.5 µM) | > 64 | 8 (≈ 15.5 µM) | 8 (≈ 15.5 µM) | 8 (≈ 15.5 µM) | 8 (≈ 15.5 µM) | 8 (≈ 15.5 µM) | > 64 | 8 (≈ 15.5 µM) | – | – | – | –
6 | O=C(O)C(Cc1c[nH]c2ccccc12)N1C(=O)/C(=C/c2ccc(OCc3ccc(Cl)cc3)cc2)SC1=S (stereo not given) | 4 (≈ 7.29 µM) | 2 (≈ 3.64 µM) | 2.44 | 4 (≈ 7.29 µM) | > 64 | 4 (≈ 7.29 µM) | 4 (≈ 7.29 µM) | 4 (≈ 7.29 µM) | 4 (≈ 7.29 µM) | 4 (≈ 7.29 µM) | > 64 | 2 (≈ 3.64 µM) | – | – | – | –
7 | O=C(O)C(Cc1c[nH]c2ccccc12)N1C(=O)/C(=C/c2cccc(OCc3ccc(Cl)cc3Cl)c2)SC1=S (stereo not given) | 4 (≈ 6.85 µM) | 4 (≈ 6.85 µM) | 1.7 | 8 (≈ 13.7 µM) | > 64 | 8 (≈ 13.7 µM) | 8 (≈ 13.7 µM) | 4 (≈ 6.85 µM) | 4 (≈ 6.85 µM) | 8 (≈ 13.7 µM) | > 64 | 4 (≈ 6.85 µM) | – | – | – | –
8 | O=C(O)C(Cc1c[nH]c2ccccc12)N1C(=O)/C(=C/c2ccc(OCc3ccccc3)cc2)SC1=S (stereo not given) | 8 (≈ 15.5 µM) | 4 (≈ 7.77 µM) | 5.52 | 8 (≈ 15.5 µM) | > 64 | 8 (≈ 15.5 µM) | 8 (≈ 15.5 µM) | 8 (≈ 15.5 µM) | 8 (≈ 15.5 µM) | 8 (≈ 15.5 µM) | > 64 | 4 (≈ 7.77 µM) | – | – | – | –
